# Sampled rows, rich in hits. Any-hit rate of the full collection: about 4.6%.
# TAAR1 antag: antagonists of human TAAR1; Q96RJ0; CHO RD-HGA16 TAAR1, Fluo-8 calcium fluorescence, antagonist; inhibition, % at 3 µM; actives 1.5% (n = 360,000); AID 624466;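 active = inhibition above a per-plate cutoff, the mean inhibition of test compounds on that plate plus 3 SD, cut at about 49% in these data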;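 note: 0% = DMSO plus EC80 beta-PEA response and 100% = DMSO alone without agonist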
#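 Assay system: CHO-derived RD-HGA16 cells stably expressing human TAAR1 plus Gα16. Timing: 140 s kinetic read after compound, 140 s after agonist. Technique: kinetic Fluo-8 calcium fluorescence measurement. Measure: % inhibition of agonist calcium response.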
# OX1R antag-1: antagonists of human orexin 1 receptor (OX1R); inhibition, % at 6.6 µM; OX1R-expressing cells, FRET antagonist read-out; O43613; actives 1.8% (n = 330,000); AID 485270; in the data active = inhibition mostly above about 38%, no sharp cut-off; inactive = mostly below about 40%;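 note: 0% = agonist challenge alone and 100% = reference antagonist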
# Target sequence (O43613 whole entry, looked up): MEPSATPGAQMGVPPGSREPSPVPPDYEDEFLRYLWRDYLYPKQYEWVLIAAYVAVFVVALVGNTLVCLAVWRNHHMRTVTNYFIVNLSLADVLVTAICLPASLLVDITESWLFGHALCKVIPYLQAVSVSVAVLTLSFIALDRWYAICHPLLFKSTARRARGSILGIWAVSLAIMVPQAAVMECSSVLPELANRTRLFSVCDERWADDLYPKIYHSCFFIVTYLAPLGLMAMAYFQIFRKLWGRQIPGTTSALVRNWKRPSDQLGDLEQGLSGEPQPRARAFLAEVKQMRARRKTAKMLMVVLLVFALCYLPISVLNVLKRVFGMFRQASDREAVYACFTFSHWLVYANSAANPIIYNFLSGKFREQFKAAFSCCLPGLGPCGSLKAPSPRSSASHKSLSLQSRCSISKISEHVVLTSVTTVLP
# GPR7 antag: human neuropeptides B/W receptor 1 antagonism | P48145 | GPR7-expressing cells, fluorescence antagonist assay | inhibition, % at 4.4 µM | actives 1.1% (n = 290,000) | AID 1861; in the data active = inhibition above about 16%, passing the limit was not always enough;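 note: cells stimulated with the agonist NPW; 0% = agonist with vehicle and 100% = vehicle without agonist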
# CHO parental Ca: counter-screen: ATP calcium response change in parental CHO cells; parental CHO-K1, ATP-induced calcium, Fluo-8 fluorescence; inhibition, % at 5.6 µM; actives 0.63% (n = 330,000); AID 463079;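 active = inhibition above that plate's mean sample inhibition plus 3 SD, cut at about 26% in these data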;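 note: 0% = ATP-challenged DMSO wells and 100% = DMSO wells without ATP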
#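 test system = CHO parental line | reagent = ATP stimulus | measured by = intracellular calcium via Fluo-8 no-wash fluorescent dye | control set = ATP and no-ATP DMSO wells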
# OX1R antag-2: blocks the human orexin 1 receptor; CHO/OX1R cells, Fluo-8 calcium fluorescence, orexin A; inhibition, % at 5 µM; actives 0.43% (n = 330,000); O43613;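 active = inhibition above its plate's threshold, mean inhibition of all tested compounds on the plate plus 3 SD, cut at about 37% in these data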;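 note: 0% = orexin A challenge wells and 100% = SB-334867-A antagonist wells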
# TAAR1 ag: human TAAR1 agonism; AID 624467; CHO RD-HGA16 TAAR1, Fluo-8 calcium fluorescence; vehicle wells 0%, saturating PEA agonist 100%; activation, % at 3 µM; Q96RJ0; actives 0.99% (n = 360,000);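 active = activation above the mean activation of all test compounds in the run plus 3 SD, cut at about 38% in these data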
#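 Test system: RD-HGA16 (CHO) cells co-expressing Gα16 and hTAAR1 / Benchmarks: DMSO vehicle as 0%, PEA at EC100 as 100% / Repeats: no replicates (n 1) / Measure: % activation from peak over basal fluorescence ratio, DMSO-to-PEA scaled / Timing: 17-24 h plating, Fluo-8 75 min 37 °C, 30 min RT / Technique: kinetic Fluo-8 calcium fluorescence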
# TAAR1 ag confirm: confirmation of human TAAR1 agonists; shares compounds with TAAR1 ag; CHO RD-HGA16 TAAR1, Fluo-8 calcium fluorescence; scaled: DMSO 0%, maximal phenethylamine 100%; activation, % at 3 µM; actives 82% (n = 2,400); AID 651783;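 active = activation above a cutoff set at the run's mean compound activation plus 3 SD, cut at about 39% in these data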
# Ga16 ag counter: counter-screen for TAAR1 agonists: nonselective agonists in parental cells; CHO-Ga16 parental, Fluo-8 calcium fluorescence; normalized to maximal ATP response, DMSO zero; actives 50% (n = 2,400); activation, % at 3 µM; shares compounds with TAAR1 ag;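 active = activation above the run cutoff, the mean activation over all tested wells plus 3 SD, cut at about 12% in these data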;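 note: 0% = DMSO wells and 100% = maximal ATP response on the peak over basal ratio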
# TAAR1 desensitize: human TAAR1 agonist that also desensitizes the receptor | actives 46% (n = 2,400) | CHO RD-HGA16 hTAAR1, Fluo-8 calcium, beta-PEA response inhibition | shares compounds with TAAR1 ag | AID 651951 | inhibition, % at 3 µM;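 active = inhibition above the run cutoff, the mean inhibition of all test compounds plus 3 SD, cut at about 49% in these data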;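 note: beta-PEA stimulus applied at its EC80; loss of beta-PEA calcium signal after compound pretreatment read as receptor desensitization; 0% = DMSO with beta-PEA at EC80 and 100% = DMSO alone without agonist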
# Ga16 antag count: counter-screen for TAAR1 agonists: nonselective Ga16 antagonists; shares compounds with TAAR1 ag; CHO-Ga16 ATP-induced calcium, Fluo-8 fluorescence; inhibition, % at 3 µM; actives 39% (n = 2,400);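 active = inhibition above the plate's mean compound inhibition plus 3 SD, computed per plate, cut at about 22% in these data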;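 note: 0% = EC80 ATP with DMSO and 100% = DMSO wells without ATP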
# * = called active by the depositor; nt = no result given.
SMILES,TAAR1 antag,OX1R antag-1,GPR7 antag,CHO parental Ca,OX1R antag-2,TAAR1 ag,TAAR1 ag confirm,Ga16 ag counter,TAAR1 desensitize,Ga16 antag count
CCc1cc2c(nc1CC)CCCN2S(=O)(=O)c1ccc(C)cc1,4,nt,nt,nt,nt,5,nt,nt,nt,nt
O=C(O)c1ccc(/C=N/NC(=O)c2cc3c(ccc4ccccc43)o2)cc1,9,3,-1,5,-8,0,nt,nt,nt,nt
COc1ccccc1N1CCN(C(=O)c2ccc(CS(=O)(=O)c3ccccc3OC)o2)CC1,38,9,-8,-9,-15,59*,59*,21*,55*,34*
COc1ccc(-c2cscc2N)cc1,-12,nt,nt,nt,nt,0,nt,nt,nt,nt
CC1CCN(c2ccc(NC(=O)Cc3ccccc3)cc2)CC1,53*,15,-19,32,-7,84*,-1,20*,1,13
Cc1ccccc1N1CCN(C2CCCN(C(=O)c3noc4c3CCCC4)C2)CC1 (stereo not drawn),-28,18,-15,-18,-38,-2,nt,nt,nt,nt
O=C(COC(=O)c1cc([N+](=O)[O-])ccc1N1CCOCC1)c1ccccc1Cl,15,25,16,-23,2,1,nt,nt,nt,nt
CCCCN(C(=O)NC(=O)Nc1cccc(C)c1C)S(C)(=O)=O,25,8,17,5,4,70*,58*,19*,18,10
CCn1c(=O)n(CC)c2cc(N3CCCC3)c(NC(=O)c3ccc(C)cc3)cc21,-23,12,-2,-24,-39,46*,1,1,2,11
COc1ccc(C)cc1NC(=O)CN(C)S(=O)(=O)c1ccc2c(c1)CC(C)N2C(C)=O (stereo not drawn),-2,12,-6,14,-22,0,nt,nt,nt,nt
Cc1ccc2nc(-c3ccc(NC(=S)NC(=O)C(C)C)cc3)sc2c1,-2,14,-1,7,-9,4,nt,nt,nt,nt
O=C(COC(=O)c1cc(=O)[nH]c2ccccc12)NCc1cccs1,-15,25,-2,-11,-6,1,nt,nt,nt,nt
COc1ccc(CNC(=O)Nc2nc(C(N)Cc3ccc(F)cc3)cs2)cc1 (stereo not drawn),59*,nt,nt,nt,nt,57*,70*,34*,66*,59*
O=C(NCc1ccco1)c1cc(-c2ccc(F)cc2)on1,34,8,-5,-9,-18,49*,2,2,-1,5
O=C(COc1c(F)c(F)c(C(F)(F)F)c(F)c1F)Nc1ccc(N2CCOCC2)c(Cl)c1,12,-1,8,17,0,22,nt,nt,nt,nt
O=[N+]([O-])c1ccccc1S(=O)(=O)NCCSc1ccccc1,-10,11,-10,-14,-11,6,nt,nt,nt,nt
CCN1C(=O)c2ccc(C(=O)O)cc2C1=O,4,23,-10,3,-6,6,nt,nt,nt,nt
COc1cc(/C=N/n2cnnc2)ccc1OCCOc1ccccc1,16,25,-15,0,-2,9,nt,nt,nt,nt
Cc1ccc(N(C(=O)Cn2nnc3ccccc32)C(C(=O)NC2CCCCC2)c2cn(C)nc2C)cc1 (stereo not drawn),4,1,-7,-8,-31,0,nt,nt,nt,nt
COc1cc(CNCCc2c[nH]c3ccccc23)ccc1OCc1ccc(F)cc1,50*,10,21*,11,10,60*,54*,30*,52*,49*
O=C(O)c1ccc(-c2noc(-c3ccccc3C(F)(F)F)n2)cc1,14,-6,nt,10,11,82*,28,20*,19,24*
CCOC(=O)c1c2c(n(C)c1C)C(=O)C(=O)c1ccc(Br)cc1-2,-13,14,-7,-35,-10,8,nt,nt,nt,nt
Cc1ccc(N2C(N)=C(C#N)C(c3cccs3)C3=C2CC(C)(C)CC3=O)cc1 (stereo not drawn),-12,9,-6,-34,-35,45*,39*,12*,0,5
